Converted amounts (≈) assume the structure as drawn. The source made the active and inactive calls. No cut-off for these calls is given here.
Tests used:
Staphylococcus aureus [1] = test: Antimicrobial activity against CA-methicillin-resistant Staphylococcus aureus W45 ST59 incubated for 20 hrs by microdilution method; conditions: W45 ST59, 20 h
Enterococcus faecium = test: Antimicrobial activity against Enterococcus faecium ATCC 19433 incubated for 20 hrs by microdilution method; type: functional; conditions: ATCC 19433, 20 h
How it was run: (§1)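 Broth microdilution MIC testing done following CLSI guidelines.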

Staphylococcus aureus [2] = test: Antimicrobial activity against CA-methicillin-resistant Staphylococcus aureus W48 ST217 incubated for 20 hrs by microdilution method; conditions: W48 ST217, 20 h
Bacillus subtilis = test: Inhibition of N-terminal LgBiT-fused Bacillus subtilis NusB expressed in Escherichia coli BL21(DE3)pLysS interaction with C- terminal SmBiT-fused Bacillus subtilis NusE expressed in Escherichia coli BL21(DE3)pLysS at 100 uM preincubated for 10 mins followed by NusE addition and measured after 10 mins by nano-glo luciferase assay relative to control
How it was run: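 NusB and NusE were mixed 1:1 at 1 µM in PBS, with compound at 100 µM. The read-out was percent inhibition of the NusB-NusE interaction.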

Pseudomonas aeruginosa = test: Antimicrobial activity against Pseudomonas aeruginosa ATCC 27853 incubated for 20 hrs by microdilution method; type: functional; conditions: ATCC 27853, 20 h; how it was run: as §1
[3] = test system: Enterococcus casseliflavus; test: Antimicrobial activity against Enterococcus casseliflavus ATCC 25788 incubated for 20 hrs by microdilution method; type: functional; conditions: ATCC 25788, 20 h; how it was run: as §1
Staphylococcus aureus [4] = test: Antimicrobial activity against CA-methicillin-resistant Staphylococcus aureus W4 ST338 incubated for 20 hrs by microdilution method; type: functional; conditions: W4 ST338, 20 h
How it was run: (§2)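 MIC determined by microdilution following Clinical & Laboratory Standards Institute (CLSI) guidelines, read in µg/mL, against a panel of hospital- and community-acquired MRSA strains.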

Streptococcus agalactiae = test: Antimicrobial activity against Streptococcus agalactiae ATCC 12386 incubated for 20 hrs by microdilution method; type: functional; conditions: ATCC 12386, 20 h; how it was run: as §1
Streptococcus pyogenes = test: Antimicrobial activity against Streptococcus pyogenes ATCC 19615 incubated for 20 hrs by microdilution method; type: functional; conditions: ATCC 19615, 20 h; how it was run: as §1
Bacteria = test: Binding affinity to bacterial NusB assessed as change in chiral structure at 2 ug/ml by circular dichroism spectroscopic analysis
How it was run: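 Circular dichroism spectra were recorded on NusB at 2.0 µg/mL in neutral phosphate buffer, alone and after mixing with compound at a 1:1 ratio. Binding was read as a change in the spectrum.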

Staphylococcus aureus [5] = test: Antimicrobial activity against Staphylococcus aureus ST22 11B086169 incubated for 20 hrs by microdilution method; type: functional; conditions: ST22 11B086169, 20 h; how it was run: as §2
Staphylococcus aureus [6] = test: Antimicrobial activity against Staphylococcus aureus USA300/ST8 incubated for 20 hrs by microdilution method; conditions: USA300 ST8, 20 h
Streptococcus pneumoniae = test: Antimicrobial activity against Streptococcus pneumoniae ATCC 49619 incubated for 20 hrs by microdilution method; type: functional; conditions: ATCC 49619, 20 h; how it was run: as §1
Staphylococcus aureus [7] = test: Antimicrobial activity against Staphylococcus aureus HA W231 ST45 incubated for 20 hrs by microdilution method; type: functional; conditions: HA W231 ST45, 20 h; how it was run: as §2
Acinetobacter baumannii = test: Antimicrobial activity against Acinetobacter baumannii ATCC 19606 incubated for 20 hrs by microdilution method; type: functional; conditions: ATCC 19606 = CIP 70.34 = JCM 6841, 20 h; how it was run: as §1
Staphylococcus aureus [8] = test: Antimicrobial activity against Staphylococcus aureus HA W235 ST5 incubated for 20 hrs by microdilution method; type: functional; conditions: HA W235 ST5, 20 h; how it was run: as §2
[9] = microbe, parasite or virus in culture; conditions: Enterobacter cloacae, ATCC 13047, 20 h
Staphylococcus aureus [10] = test: Antimicrobial activity against Staphylococcus aureus ATCC BAA44 incubated for 20 hrs by microdilution method; type: functional; conditions: ATCC BAA44, 20 h; how it was run: as §2
Staphylococcus aureus [11] = test: Antimicrobial activity against Staphylococcus aureus ST239 incubated for 20 hrs by microdilution method; type: functional; conditions: CN79, 20 h; how it was run: as §2
[12] = Antimicrobial activity against Staphylococcus saprophyticus ATCC 15305 incubated for 20 hrs by microdilution method; type: functional, Staphylococcus saprophyticus subsp. saprophyticus; conditions: ATCC 15305, 20 h; how it was run: as §1
Staphylococcus aureus [13] = test: Antimicrobial activity against CA-methicillin-resistant Staphylococcus aureus W46 ST59 incubated for 20 hrs by microdilution method; conditions: W46 ST59, 20 h
Staphylococcus aureus [14] = test: microbe, parasite or virus in culture; conditions: ATCC 29213, 20 h
Staphylococcus aureus [15] = test: Antimicrobial activity against Staphylococcus aureus ATCC BAA43 incubated for 20 hrs by microdilution method; type: functional; conditions: ATCC BAA43, 20 h; how it was run: as §2
[16] = Cytotoxicity against human HaCaT cells assessed as reduction in cell viability after 48 to 72 hrs by MTT assay; type: cell-based
[17] = Therapeutic index, ratio of CC50 for human A549 cells to 1/2 times MIC for Staphylococcus aureus ATCC 25923; type: toxicity; conditions: read-out: TI
[18] = Cytotoxicity against human A549 cells assessed as reduction in cell viability after 48 to 72 hrs by MTT assay; type: cell-based
[19] = Therapeutic index, ratio of CC50 for human HaCaT cells to 1/2 times MIC for Staphylococcus aureus ATCC 25923; type: toxicity; conditions: read-out: TI
Staphylococcus aureus [20] = test: microbe, parasite or virus in culture; conditions: ATCC 25923, 20 h
Staphylococcus aureus [21] = test: Antimicrobial activity against CA-methicillin-resistant Staphylococcus aureus W47 ST30 incubated for 20 hrs by microdilution method; type: functional; conditions: W47 ST30, 20 h; how it was run: as §2
[22] = test system: Staphylococcus epidermidis; test: Antimicrobial activity against Staphylococcus epidermidis ATCC 12228 incubated for 20 hrs by microdilution method; type: functional; conditions: ATCC 12228, 20 h; how it was run: as §1

Row | Structure (SMILES) | MIC (Staphylococcus aureus [1]) | MIC (Enterococcus faecium) | MIC (Staphylococcus aureus [2]) | inhibition (Bacillus subtilis) | MIC (Pseudomonas aeruginosa) | MIC [3] | MIC (Staphylococcus aureus [4]) | MIC (Streptococcus agalactiae) | MIC (Streptococcus pyogenes) | MIC (Staphylococcus aureus [5]) | MIC (Staphylococcus aureus [6]) | MIC (Streptococcus pneumoniae) | MIC (Staphylococcus aureus [7]) | MIC (Acinetobacter baumannii) | MIC (Staphylococcus aureus [8]) | MIC [9] | MIC (Staphylococcus aureus [10]) | MIC (Staphylococcus aureus [11]) | MIC [12] | MIC (Staphylococcus aureus [13]) | other results
1 | CC(C)(C)c1ccccc1NCc1cc([N+](=O)[O-])ccc1O | 2 µg/mL (≈ 6.66 µM) | 8 µg/mL (≈ 26.6 µM) | 2 µg/mL (≈ 6.66 µM) | 72.2% | > 256 µg/mL | 16 µg/mL (≈ 53.3 µM) | 2 µg/mL (≈ 6.66 µM) | 8 µg/mL (≈ 26.6 µM) | 8 µg/mL (≈ 26.6 µM) | 2 µg/mL (≈ 6.66 µM) | 2 µg/mL (≈ 6.66 µM) | 2 to 8 µg/mL (≈ 6.66 to 26.6 µM) | 2 µg/mL (≈ 6.66 µM) | > 256 µg/mL | 2 µg/mL (≈ 6.66 µM) | > 256 µg/mL | 2 µg/mL (≈ 6.66 µM) | 2 µg/mL (≈ 6.66 µM) | 2 µg/mL (≈ 6.66 µM) | 2 µg/mL (≈ 6.66 µM) | Activity (Bacteria): Active; MIC (Staphylococcus aureus [14]): 4 µg/mL (≈ 13.3 µM); MIC (Staphylococcus aureus [15]): 2 µg/mL (≈ 6.66 µM); CC50 [16]: 15.1 µM; selectivity ratio [17]: 8; CC50 [18]: 13.4 µM; selectivity ratio [19]: 9; MIC (Staphylococcus aureus [20]): 1 µg/mL (≈ 3.33 µM); MIC (Staphylococcus aureus [21]): 2 µg/mL (≈ 6.66 µM); MIC [22]: 1 µg/mL (≈ 3.33 µM)
2 | O=[N+]([O-])c1ccc(O)c(CNc2ccccc2C(F)(F)F)c1 | 4 µg/mL (≈ 12.8 µM) | 8 µg/mL (≈ 25.6 µM) | 2 µg/mL (≈ 6.41 µM) | 61.5% | > 256 µg/mL | 64 µg/mL (≈ 205 µM) | 2 µg/mL (≈ 6.41 µM) | 16 µg/mL (≈ 51.2 µM) | 16 µg/mL (≈ 51.2 µM) | 4 µg/mL (≈ 12.8 µM) | 2 µg/mL (≈ 6.41 µM) | 8 µg/mL (≈ 25.6 µM) | 4 µg/mL (≈ 12.8 µM) | 128 µg/mL (≈ 410 µM) | 2 µg/mL (≈ 6.41 µM) | 256 µg/mL (≈ 820 µM) | 4 µg/mL (≈ 12.8 µM) | 4 µg/mL (≈ 12.8 µM) | 4 µg/mL (≈ 12.8 µM) | 2 µg/mL (≈ 6.41 µM) | MIC (Staphylococcus aureus [14]): 2 µg/mL (≈ 6.41 µM); MIC (Staphylococcus aureus [15]): 4 µg/mL (≈ 12.8 µM); CC50 [16]: 18.3 µM; selectivity ratio [17]: 6; CC50 [18]: 20 µM; selectivity ratio [19]: 6; MIC (Staphylococcus aureus [20]): 2 µg/mL (≈ 6.41 µM); MIC (Staphylococcus aureus [21]): 4 µg/mL (≈ 12.8 µM); MIC [22]: 2 µg/mL (≈ 6.41 µM)
3 | CC(C)(C)c1ccc(NCc2cc([N+](=O)[O-])ccc2O)cc1 | 4 µg/mL (≈ 13.3 µM) | > 256 µg/mL | 8 µg/mL (≈ 26.6 µM) | 10.8% | > 256 µg/mL | 32 µg/mL (≈ 107 µM) | 4 µg/mL (≈ 13.3 µM) | 16 µg/mL (≈ 53.3 µM) | 16 µg/mL (≈ 53.3 µM) | 4 µg/mL (≈ 13.3 µM) | 4 µg/mL (≈ 13.3 µM) | 4 to 8 µg/mL (≈ 13.3 to 26.6 µM) | 4 µg/mL (≈ 13.3 µM) | > 256 µg/mL | 4 µg/mL (≈ 13.3 µM) | > 256 µg/mL | 4 µg/mL (≈ 13.3 µM) | 4 µg/mL (≈ 13.3 µM) | 8 µg/mL (≈ 26.6 µM) | 4 µg/mL (≈ 13.3 µM) | MIC (Staphylococcus aureus [14]): 4 µg/mL (≈ 13.3 µM); MIC (Staphylococcus aureus [15]): 4 µg/mL (≈ 13.3 µM); CC50 [16]: 38.9 µM; selectivity ratio [17]: 11; CC50 [18]: 37.2 µM; selectivity ratio [19]: 12; MIC (Staphylococcus aureus [20]): 2 µg/mL (≈ 6.66 µM); MIC (Staphylococcus aureus [21]): 4 µg/mL (≈ 13.3 µM); MIC [22]: 4 µg/mL (≈ 13.3 µM)

Reference: ChEMBL document CHEMBL4364256, “Design, synthesis and biological evaluation of antimicrobial diarylimine and -amine compounds targeting the interaction between the bacterial NusB and NusE proteins” (Eur J Med Chem, 2019)
